Screening results as filed in PubChem.
TRPC4 potent: allosterically enhances the mouse TRPC4 cation channel; Q9QUQ5; HEK293 TRPC4beta/mu-opioid, DAMGO EC20, Fluo-4 Ca2+ flux; hits give high values; B-score at 10 µM; hit rate 0.42% among 310,000; AID 2227;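 active means B-score of calcium response area above 5 SD of library B-scores, with initial fluorescence ratio within 5 SD of library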;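 further: B-score of integrated fluorescence ratio over time as area under calcium response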
TRPC4 act: TRPC4 (mouse) channel activation; Q9QUQ5; HEK293 TRPC4beta/mu-opioid, Fluo4 calcium fluorescence; hits give high values; B-score at 10 µM; hit rate 0.49% among 310,000; AID 2237;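 active means B-score above 5 SD of library B-scores, and initial fluorescence ratio not above library mean plus 5 SD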;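 further: positive B-score marks a calcium rise read as TRPC4 activation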
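Incubation: 45 min room-temperature Fluo4 loading, 110 s read / System: HEK293 cells stably co-expressing mouse TRPC4beta and mu-opioid receptor / Signal: Fluo4 fluorescence, kinetic / Control set: buffer (low) and maximal DAMGO (high) / Measure: integrated baseline-normalised fluorescence ratio, converted to per-well B score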
TRPC6 activator: mouse TRPC6 channel activation; AID 2550; HEK293-TRPC6 membrane potential dye fluorescence; hits give high values; Q61143; hit rate 0.13% among 310,000; B-score at 10 µM;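 active means B-score of the integrated fluorescence ratio above library mean plus 3 SD, and starting fluorescence ratio within library mean plus 5 SD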;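 further: higher score means more depolarization so channel activation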
TRPC6 inh: inhibitors of mouse TRPC6 channel; Q61143; HEK293-TRPC6, membrane potential dye, ACh-evoked depolarization; hits give low values; B-score at 10 µM; hit rate 1.1% among 310,000; AID 2553;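 active means B-score under library mean minus 3 SD, initial fluorescence not abnormally high, positive integrated signal ratio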;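 further: B-score derived from integrated fluorescence ratio over the kinetic read; more negative B-score means stronger inhibition of depolarization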
TRPC4 block: TRPC4 (mouse) channel inhibition | HEK293 TRPC4beta/mu-opioid, DAMGO-evoked Fluo4 calcium flux; hits give low values | hit rate 0.39% among 300,000 | B-score at 10 µM | Q9QUQ5;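 active means B-score over 3 SD under the library average, no early fluorescence shift, positive overall ratio signal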
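Assay system: TRPC4beta/mu-opioid receptor HEK293 cell line; compound dosing: single concentration per test compound; detection: Fluo4 Ca2+ flux fluorescence; evaluation: per-well B score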
Kir21 block: blocks the mouse Kir2.1 inward-rectifier potassium channel | P35561 | HEK293-Kir2.1, FluxOR thallium flux fluorescence; hits give low values | B-score at 10 µM | hit rate 0.85% among 310,000 | AID 1672;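 active means fluorescence ratio B-score at or below minus 3 SD of library scores, with starting-brightness B-score within 2 SD, cut at about -4.2 in these data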;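 further: channel flux triggered by added potassium and thallium sulfate stimulus; B-score of peak minus minimum fluorescence over baseline after thallium stimulus; more negative B-score means stronger Kir2.1 block with less thallium influx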
Target sequence (P35561 whole entry, looked up): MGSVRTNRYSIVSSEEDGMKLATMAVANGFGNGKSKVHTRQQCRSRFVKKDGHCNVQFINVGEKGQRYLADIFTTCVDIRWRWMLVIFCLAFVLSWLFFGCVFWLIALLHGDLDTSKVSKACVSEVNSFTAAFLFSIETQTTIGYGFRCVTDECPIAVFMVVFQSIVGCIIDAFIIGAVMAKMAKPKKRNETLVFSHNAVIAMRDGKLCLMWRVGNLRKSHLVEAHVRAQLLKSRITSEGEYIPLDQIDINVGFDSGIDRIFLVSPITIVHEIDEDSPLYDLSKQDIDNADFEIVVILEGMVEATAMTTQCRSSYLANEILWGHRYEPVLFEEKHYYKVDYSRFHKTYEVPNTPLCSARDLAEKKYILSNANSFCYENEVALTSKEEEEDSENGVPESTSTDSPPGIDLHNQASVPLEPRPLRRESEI
The depositor's hits bear a star; i = inactive. Compounds with a hit are over-represented: about 3% of the library has one in this group of screens.

SMILES | TRPC4 potent | TRPC4 act | TRPC6 activator | TRPC6 inh | TRPC4 block | Kir21 block
CCOc1cc(C(c2c(C)[nH][nH]c2=O)c2c(C)[nH][nH]c2=O)ccc1OCc1ccc([N+](=O)[O-])cc1 | i | i | i | i | i | -5.73*
CCCC1NC(=S)N(C2CCCCC2)C1=O (stereo unspecified) | i | i | i | i | i | 2.36
CCOC(=O)C1(CCCc2ccccc2)CCN(Cc2cn(CC)nc2C)CC1 | i | 124* | i | i | i | -1.08
CC1CC(C)CN(CCC(=O)Nc2ccc(Br)cc2)C1 (stereo unspecified) | i | 44* | i | i | i | -1.45
Cn1c(=O)c2c(ncn2CC(=O)N/N=C/c2c[nH]c3ccccc23)n(C)c1=O | i | i | i | i | i | -1.46
O=C1CN(C(=O)c2cc([N+](=O)[O-])ccc2Cl)C(c2ccc(F)cc2)c2cc(F)ccc2N1 (stereo unspecified) | i | i | i | i | i | 1.22
CN1CCCC(OC(=O)c2cccc(Br)c2)C1 (stereo unspecified) | i | 58* | i | i | i | 0.95
Cc1nn(CC(=O)N2CCN(c3cccc(C(F)(F)F)c3)CC2)c(=O)c2cccn12 | i | i | i | i | i | 0.13
Cc1ccc(CNC(=O)C2CCC(=O)N(C3CCCC3)C2)c(F)c1F (stereo unspecified) | i | i | i | i | i | -1.2
Cc1ccc(-c2nnc(OCc3cccnc3)c3ccccc23)cc1 | i | i | i | i | i | -1.19
Cc1ccccc1NC(=O)c1ccc(Cn2cc([N+](=O)[O-])cn2)o1 | i | i | i | i | i | -0.27
COc1ccc(C(=O)NCC(c2ccco2)N2CCc3ccccc32)c(OC)c1 (stereo unspecified) | 10* | i | i | i | i | -0.06
CC1CCc2cc(F)ccc2N1S(=O)(=O)c1ccc(F)cc1 (stereo unspecified) | i | i | i | i | i | -4.27*
CN(Cc1ccc(C#CCCO)cc1)CC1CCCN(CCc2ccc(Cl)cc2)C1 (stereo unspecified) | i | i | i | i | i | -9.39*
CCCCCn1c(NCc2ccco2)nc2ccccc21 | i | i | i | i | i | -4.48*
CN1/C(=C\C(=O)CSc2nnc(NCc3ccccc3)s2)C(C)(C)c2ccccc21 | i | i | i | i | i | -9.66*
CCOC(=O)CN1C(=O)S/C(=C/c2ccc(N3CCCCC3)o2)C1=O | i | i | i | i | i | 0.4
C/C(=N\NC1=N[C@H]2CS(=O)(=O)C[C@H]2S1)c1ccccc1 | i | i | i | i | i | 0.48
COc1ccc(C)cc1NC(=O)CNc1ccccc1CN(C)C1CCCCC1 | i | i | i | i | i | -2.43
CC(Oc1ccc(Cl)cc1)C(=O)NNC(=S)NC(=O)c1ccco1 (stereo unspecified) | i | 183* | i | i | i | -0.79
CC1=CC(C)(C)N2C(=O)C3(SCC(=O)N3c3ccc(O)cc3)c3cc(C)cc1c32 (stereo unspecified) | 10* | i | i | i | i | -1.74
CC(OC(=O)CNC(=O)c1ccc2ccccc2c1)C(=O)N(C)C1CCCCC1 (stereo unspecified) | i | i | i | i | i | 1.46
COc1ccc(OC(C)C(=O)NCCC2=CCCCC2)cc1 (stereo unspecified) | i | i | i | i | i | -6.36*
O=C(Nc1ccc(Cl)cc1)C(Cl)C(=O)c1ccccc1 (stereo unspecified) | i | i | i | i | i | -10.8*
Cc1ccc(C2=NOC(=O)/C2=C\c2ccccc2)cc1 | i | i | i | i | i | 0.1
Fc1cccc(F)c1-n1c(CN2CCCC2)csc1=S | i | i | i | i | i | -1.83
